Measurements from ChEMBL document CHEMBL1131198, “From micromolar to nanomolar affinity: a systematic approach to identify the binding site of CGRP at the human calcitonin gene-related peptide 1 receptor” (J Med Chem, 1998).
Square brackets hold non-standard residues; d marks the D form. Peptide text beside a SMILES is read from it. Hyp = O=C(O)[C@@H]1C[C@@H](O)CN1; Tic = O=C(O)[C@@H]1Cc2ccccc2CN1

What was measured:
[1] = molecular target: Calcitonin gene-related peptide type 1 receptor (Homo sapiens, UniProt Q16602); assay: (§1) CGRP1 receptor affinity on human neuroblastoma cells SK-N-MC, which selectively express the human CGRP1 receptor.
Chain of Calcitonin gene-related peptide type 1 receptor (Homo sapiens, UniProt Q16602) (Q16602 whole entry): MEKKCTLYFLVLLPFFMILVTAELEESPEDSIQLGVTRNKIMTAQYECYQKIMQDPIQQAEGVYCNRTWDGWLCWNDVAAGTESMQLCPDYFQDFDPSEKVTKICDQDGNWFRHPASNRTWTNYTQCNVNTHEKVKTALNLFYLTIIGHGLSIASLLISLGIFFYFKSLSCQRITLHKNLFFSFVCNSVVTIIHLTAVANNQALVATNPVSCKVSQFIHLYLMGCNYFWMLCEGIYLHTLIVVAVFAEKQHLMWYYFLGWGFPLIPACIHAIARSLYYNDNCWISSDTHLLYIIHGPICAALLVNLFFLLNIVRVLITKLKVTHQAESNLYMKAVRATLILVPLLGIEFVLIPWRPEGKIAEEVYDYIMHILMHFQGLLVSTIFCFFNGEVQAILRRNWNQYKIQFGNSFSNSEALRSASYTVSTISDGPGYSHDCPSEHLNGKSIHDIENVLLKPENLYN
Procedure, shortened: (§2)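 SK-N-MC membranes (cells grown in DMEM, detached with PBS/0.02% EDTA, homogenized, pellet in Tris buffer pH 7.40 with 1% BSA, 0.1% bacitracin, stored -80 °C) diluted 1:10 in assay buffer (50 mM Tris, 150 mM NaCl, 5 mM MgCl2, 1 mM EDTA, pH 7.40).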

[2] = molecular target: Calcitonin gene-related peptide type 1 receptor (Homo sapiens, UniProt O60894+Q16602); assay: as §1; procedure, shortened: as §2
Chain of Calcitonin gene-related peptide type 1 receptor (Homo sapiens, UniProt O60894+Q16602) (Q16602 whole entry, one chain of several): as the sequence (Q16602 whole entry) above

| IC50 [1] | IC50 [2] [µM] | Compound |
| --- | --- | --- |
| 19 µM | – | CC(C)[C@H](NC(=O)[C@H](CC(N)=O)NC(=O)[C@@H](NC(=O)[C@@H]1CCCN1C(=O)[C@H](NC(=O)[C@@H](N)Cc1ccc(O)cc1)C(C)C)[C@@H](C)O)C(=O)NCC(=O)N[C@@H](CO)C(=O)N[C@@H](CCC(=O)O)C(=O)N[C@@H](C)C(=O)N[C@@H](Cc1ccccc1)C(=O)O |
| No displacement | – | CC(C)[C@H](NC(=O)[C@H](CC(N)=O)NC(=O)[C@H](NC(=O)[C@@H]1CCCN1C(=O)[C@@H](NC(=O)[C@@H](N)Cc1ccc(O)cc1)C(C)C)[C@@H](C)O)C(=O)NCC(=O)N[C@@H](CO)C(=O)N[C@@H](CCC(=O)O)C(=O)N[C@@H](C)C(=O)N[C@@H](Cc1ccccc1)C(=O)O |
| No displacement | – | CC(C)[C@H](NC(=O)[C@H](CC(N)=O)NC(=O)[C@@H](NC(=O)[C@@H]1CCCN1C(=O)[C@@H](NC(=O)[C@@H](N)Cc1ccc(O)cc1)C(C)C)[C@@H](C)O)C(=O)NCC(=O)N[C@@H](CO)C(=O)N[C@H](CCC(=O)O)C(=O)N[C@@H](C)C(=O)N[C@@H](Cc1ccccc1)C(=O)O |
| No displacement | – | CC(C)[C@H](NC(=O)[C@H](CC(N)=O)NC(=O)[C@@H](NC(=O)[C@@H]1CCCN1C(=O)[C@@H](NC(=O)[C@@H](N)Cc1ccc(O)cc1)C(C)C)[C@@H](C)O)C(=O)NCC(=O)N[C@@H](CO)C(=O)N[C@@H](CCC(=O)O)C(=O)N[C@@H](C)C(=O)N[C@H](Cc1ccccc1)C(=O)O |
| No displacement | – | CC(C)[C@H](NC(=O)[C@@H](N)Cc1ccc(O)cc1)C(=O)N1CCC[C@H]1C(=O)N[C@H](C(=O)N[C@@H](CC(N)=O)C(=O)N[C@@H](C(=O)NCC(=O)N[C@@H](CO)C(=O)N[C@@H](CCC(=O)O)C(=O)N[C@@H](C)C(=O)N[C@@H](Cc1ccccc1)C(=O)O)C(C)C)[C@@H](C)O |
| 0.146 µM | – | CC(C)[C@H](NC(=O)[C@H](CC(=O)O)NC(=O)[C@@H](NC(=O)[C@@H]1CCCN1C(=O)[C@@H](NC(=O)[C@@H](N)Cc1ccccc1)C(C)C)[C@@H](C)O)C(=O)NCC(=O)N1Cc2ccccc2C[C@H]1C(=O)N[C@@H](Cc1ccccc1)C(=O)N[C@@H](C)C(=O)N[C@@H](Cc1ccccc1)C(N)=O (H-FVPTDVG[Tic]FAF-NH2) |
| – | 9 | CC(C)[C@H](NC(=O)[C@H](CC(N)=O)NC(=O)[C@@H](NC(=O)[C@@H]1C[C@@H](O)CN1C(=O)[C@@H](NC(=O)[C@@H](N)Cc1ccc(O)cc1)C(C)C)[C@@H](C)O)C(=O)NCC(=O)N[C@@H](CO)C(=O)N[C@@H](CCC(=O)O)C(=O)N[C@@H](C)C(=O)N[C@@H](Cc1ccccc1)C(=O)O (H-YV[Hyp]TNVGSEAF-OH) |
| – | 0.205 | Ac-FVPTDVGAFAF-OH |
| – | 4.5 | Ac-FVPTNVGSEAF-OH |
| – | 0.49 | Ac-PTDVGAFAF-OH |
| – | 0.3 | Ac-VPTDVGAFAF-OH |
| – | 24 | H-AVPTNVGSEAF-OH |
| – | 3.4 | H-FPPTNVGSEAF-OH |
| – | > 10 | H-FVPPNVGSEAF-OH |
| – | 0.159 | H-FVPTDVGAFAF-OH |
| – | 0.36 | H-FVPTDVGAHAF-OH |
| – | 0.47 | H-FVPTDVGPEAF-OH |
| – | > 3 | H-FVPTDVGSEAF-OH |
| – | 1.2 | H-FVPTDVGSQAF-OH |
| – | > 10 | H-FVPTNPGSEAF-OH |
| – | 0.28 | H-FVPTNVGPEAF-OH |
| – | 3 | H-FVPTNVGSEAF-OH |

| IC50 [1] | IC50 [2] [µM] | Compound |
| --- | --- | --- |
| – | > 10 | H-FVPTNVGSEPF-OH |
| – | 2.7 | H-FVPTNVGSKAF-OH |
| – | > 10 | H-FVPTNVGSPAF-OH |
| – | > 10 | H-FVPTNVPSEAF-OH |
| – | 4.5 | H-FVPTPVGSEAF-OH |
| – | 10 | H-ILSSTNVGSEAF-OH |
| – | 10 | H-NFVPRSKISPEAF-OH |
| – | 10 | H-NFVPRSKISPQGY-OH |
| – | 10 | H-NFVPTNVGSNTY-OH |
| – | 10 | H-NFVPTNVGSQGY-OH |
| – | 10 | H-NVAPRSKISPEAF-OH |
| – | 10 | H-NVAPTNVGSEAF-OH |
| – | 10 | H-NVAPTNVGSQGY-OH |
| – | 0.22 | H-PTDVGAFAF-OH |
| – | 0.2 | H-VPTDVGAFAF-OH |
| – | 8 | H-YAPTNVGSEAF-OH |
| – | 14 | H-YFPTNVGSEAF-OH |
| – | 24 | H-YPTNVGSEAF-OH |
| No displacement | – | H-YVATNVGSEAF-OH |
| – | 45 | H-YVFTNVGSEAF-OH |
| No displacement | – | H-YVPANVGSEAF-OH |
| No displacement | – | H-YVPFNVGSEAF-OH |

| IC50 [1] | IC50 [2] [µM] | Compound |
| --- | --- | --- |
| – | > 100 | H-YVPSNVGSEAF-OH |
| – | > 100 | H-YVPTAVGSEAF-OH |
| – | 5 | H-YVPTDVGSEAF-OH |
| – | 70 | H-YVPTFVGSEAF-OH |
| – | 7 | H-YVPTLVGSEAF-OH |
| No displacement | – | H-YVPTNAGSEAF-OH |
| No displacement | – | H-YVPTNFGSEAF-OH |
| No displacement | – | H-YVPTNVASEAF-OH |
| No displacement | – | H-YVPTNVFSEAF-OH |
| – | 4 | H-YVPTNVGAEAF-OH |
| No displacement | – | H-YVPTNVGFEAF-OH |
| – | > 10 | H-YVPTNVGSAAF-OH |
| No displacement | – | H-YVPTNVGSEAA-OH |
| – | 32 | H-YVPTNVGSEAY-OH |
| No displacement | – | H-YVPTNVGSEFF-OH |
| – | 51 | H-YVPTNVGSEGF-OH |
| – | 4.79 | H-YVPTNVGSFAF-OH |
| – | 4.28 | H-YVPTNVGSHAF-OH |
| – | 6.5 | H-YVPTNVGSKAF-OH |
| – | 8.55 | H-YVPTNVGSLAF-OH |
| – | 6.9 | H-YVPTNVGSQAF-OH |
| – | 95 | H-YVPTQVGSEAF-OH |

| Compound | IC50 [1] | IC50 [2] [µM] |
| --- | --- | --- |
| C[C@H](NC(=O)[C@@H](N)Cc1ccc(O)cc1)C(=O)N[C@@H](Cc1ccccc1)C(=O)O (H-Tyr-Ala-Phe-OH) | No displacement | – |
| CC(C)[C@H](NC(=O)[C@@H](N)Cc1ccc(O)cc1)C(=O)N1CCC[C@H]1C(=O)O (H-Tyr-Val-Pro-OH) | No displacement | – |
| C[C@H](NC(=O)[C@H](CCC(=O)O)NC(=O)[C@@H](N)Cc1ccc(O)cc1)C(=O)N[C@@H](Cc1ccccc1)C(=O)O (H-YEAF-OH) | No displacement | – |
| CC(C)[C@H](NC(=O)[C@@H](N)Cc1ccc(O)cc1)C(=O)N1CCC[C@H]1C(=O)N[C@H](C(=O)O)[C@@H](C)O (H-YVPT-OH) | No displacement | – |
| H-YGSEAF-OH | No displacement | – |
| H-YNVGSEAF-OH | No displacement | – |
| H-YSEAF-OH | No displacement | – |
| H-YTNVGSEAF-OH | – | 18 |
| H-YVGSEAF-OH | No displacement | – |
| H-YVPTN-OH | No displacement | – |
| H-YVPTNV-OH | No displacement | – |
| H-YVPTNVG-OH | No displacement | – |
| H-YVPTNVGS-OH | No displacement | – |
| H-YVPTNVGSE-OH | No displacement | – |
| H-YVPTNVGSEA-OH | No displacement | – |
